Biological target: T1, Sodium-dependent serotonin transporter (Homo sapiens, UniProt P31645)
Test: Inhibition of [3H]-citalopram binding to the serotonin transporter in rhesus (Macaca mulatta) or cynomolgus monkey (Macaca fascicularis) caudate-putamen.
Assay type: tissue-based, Cercopithecidae
Details: not given; call rule not given here
Procedure, shortened: (§1)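 Caudate-putamen membranes homogenised in ice-cold 50 mM Tris·HCl (pH 7.4), spun at 38000g for 20 min, washed twice. Assay at 4 mg original wet tissue/mL with 1 nM [3H]citalopram in 50 mM Tris·HCl pH 7.4 plus 100 mM NaCl. Incubated 2 h at 0-4 °C, then filtered on polyethyleneimine-soaked GF/B and counted by scintillation. Nonspecific binding defined with 10 µM fluoxetine. IC50 by EBDA; triplicates, 2-3 brains.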

T1 sequence (P31645 whole entry): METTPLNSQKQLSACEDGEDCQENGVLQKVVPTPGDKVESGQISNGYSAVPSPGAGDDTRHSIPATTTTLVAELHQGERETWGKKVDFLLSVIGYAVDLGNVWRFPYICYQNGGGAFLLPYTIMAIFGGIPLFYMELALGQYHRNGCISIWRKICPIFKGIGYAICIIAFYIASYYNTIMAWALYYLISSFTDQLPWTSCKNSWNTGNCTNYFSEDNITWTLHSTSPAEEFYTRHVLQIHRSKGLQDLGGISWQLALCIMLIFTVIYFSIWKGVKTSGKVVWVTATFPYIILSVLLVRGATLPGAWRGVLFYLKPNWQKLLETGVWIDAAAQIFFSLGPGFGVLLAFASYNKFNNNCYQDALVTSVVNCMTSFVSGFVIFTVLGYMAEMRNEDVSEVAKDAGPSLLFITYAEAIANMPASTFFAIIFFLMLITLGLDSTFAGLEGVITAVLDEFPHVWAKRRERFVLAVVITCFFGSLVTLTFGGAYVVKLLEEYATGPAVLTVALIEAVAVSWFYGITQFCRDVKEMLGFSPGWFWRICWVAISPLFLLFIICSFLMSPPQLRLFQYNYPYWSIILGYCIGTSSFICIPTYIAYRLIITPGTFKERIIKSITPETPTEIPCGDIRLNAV

In the case of `COC(=O)[C@@H]1C2CC[C@H](C[C@@H]1c1ccccc1)N2C.Cl`, the IC50 is reported as “Not Active”.

Biological target: Monoamine transporters; serotonin & dopamine (Homo sapiens) (UniProt P31645+Q01959)
Test: SERT/DAT ratio of the compound
Assay type: protein assay
Details: not given

Sequence of Monoamine transporters; serotonin & dopamine (Homo sapiens) (P31645 whole entry, looked up): as the sequence (P31645 whole entry) above
Sequence of Monoamine transporters; serotonin & dopamine (Homo sapiens) (Q01959 whole entry, looked up): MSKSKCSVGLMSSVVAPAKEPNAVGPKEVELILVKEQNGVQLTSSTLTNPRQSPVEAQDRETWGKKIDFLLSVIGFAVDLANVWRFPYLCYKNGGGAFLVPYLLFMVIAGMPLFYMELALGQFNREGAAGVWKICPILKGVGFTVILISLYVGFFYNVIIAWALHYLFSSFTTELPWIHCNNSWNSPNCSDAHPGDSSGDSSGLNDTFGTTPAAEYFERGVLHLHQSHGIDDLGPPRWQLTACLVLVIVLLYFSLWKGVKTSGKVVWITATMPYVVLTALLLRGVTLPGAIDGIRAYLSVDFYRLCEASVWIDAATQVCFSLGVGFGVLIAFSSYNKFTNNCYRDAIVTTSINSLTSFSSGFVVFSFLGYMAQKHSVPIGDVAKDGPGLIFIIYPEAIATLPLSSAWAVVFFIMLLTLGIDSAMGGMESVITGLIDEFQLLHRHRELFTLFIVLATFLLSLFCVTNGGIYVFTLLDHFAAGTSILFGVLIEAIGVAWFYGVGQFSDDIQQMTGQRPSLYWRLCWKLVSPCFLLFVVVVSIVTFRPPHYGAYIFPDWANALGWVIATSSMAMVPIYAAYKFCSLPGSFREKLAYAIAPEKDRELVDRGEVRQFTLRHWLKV

First: COC(=O)[C@H]1C(c2ccc(Cl)c(Cl)c2)CC2C[C@@H](O)[C@H]1N2C (stereo in doubt; (1R)-15a) [listing 1 of 2 here]
Second: COC(=O)C1C(c2ccc(Cl)c(Cl)c2)C[C@H]2C[C@@H](O)C1N2C (some centres not stated)
The Ratio of the first is lower: 0.05 for the first, 50 for the second.

Compared with `COC(=O)C1=C(c2ccccc2)CC2CCC1N2C` (configuration not stated), `COC(=O)C1=C(c2ccc(F)cc2)CC2CCC1N2C` (configuration not stated) is higher in Ratio: 11 for the first, 20 for the second.

`COC(=O)C1C(c2ccc(F)cc2)CC2C[C@@H](O)C1N2C` (stereo in doubt; 18c) [listing 1 of 2 here] and `COC(=O)C1C(c2ccc(F)cc2)CC2[C@@H](O)CC1N2C` (stereo in doubt; 14c) [listing 1 of 2 here] cannot be ordered by Ratio: over 120 for the first, over 42 for the second.

`COC(=O)C1=C(c2ccccc2)CC2C[C@@H](O)C1N2C` (some centres not stated) and `COC(=O)C1=C(c2ccccc2)CC2[C@@H](O)CC1N2C` (some centres not stated) are the same in Ratio: 1 for the first, 1 for the second.

`COC(=O)C1C(c2ccccc2)CC2C[C@@H](O)C1N2C` (stereo in doubt; 15d) [listing 1 of 2 here] and `COC(=O)C1C(c2ccccc2)CC2[C@@H](O)CC1N2C` (stereo in doubt; 17d) [listing 1 of 2 here] cannot be ordered by Ratio: over 43 for the first, over 3 for the second.

`COC(=O)C1C(c2ccc3ccccc3c2)CC2[C@@H](O)CC1N2C` (stereo in doubt; 14b) [listing 1 of 2 here] and `COC(=O)C1C(c2ccc3ccccc3c2)CC2C[C@@H](O)C1N2C` (stereo in doubt; 15b) [listing 1 of 2 here] are the same in Ratio: 4 for the first, 4 for the second.

Going from `COC(=O)C1C(c2ccc(Cl)c(Cl)c2)CC2CCC1N2C` (stereo in doubt; 16a) to `COC(=O)C1C(c2ccc(Cl)c(Cl)c2)CC2C[C@@H](O)C1N2C` (stereo in doubt; 18a) [listing 1 of 2 here], the Ratio rises from 73 to 1170.

Compared with `COC(=O)C1C(c2ccccc2)CC2C[C@@H](O)C1N2C` (stereo in doubt; 18d) [listing 1 of 2 here], `COC(=O)C1C(c2ccccc2)CC2[C@@H](O)CC1N2C` (stereo in doubt; 14d) [listing 1 of 2 here] is lower in Ratio: over 190 for the first, 14 for the second.

Going from `COC(=O)C1C(c2ccc3ccccc3c2)CC2[C@@H](O)CC1N2C` (stereo in doubt; 17b) [listing 1 of 2 here] to `COC(=O)C1C(c2ccc3ccccc3c2)CC2C[C@@H](O)C1N2C` (stereo in doubt; 18b) [listing 1 of 2 here], the Ratio rises from 6 to 34.

Compared with `COC(=O)C1=C(c2ccc(Cl)c(Cl)c2)CC2C[C@H](O)[C@H]1N2C`, `COC(=O)C1=C(c2ccc(Cl)c(Cl)c2)CC2C[C@@H](O)C1N2C` (some centres not stated) is higher in Ratio: 6 for the first, over 300 for the second.

First: COC(=O)[C@H]1C(c2ccc(Cl)c(Cl)c2)CC2C[C@@H](O)[C@H]1N2C (stereo in doubt; (1R)-18a) [listing 1 of 2 here]
Second: COC(=O)C1C(c2ccc(Cl)c(Cl)c2)CC2C[C@@H](O)C1N2C (stereo in doubt; 15a) [listing 1 of 2 here]
The Ratio of the first is lower: 11 for the first, 20 for the second.

First: COC(=O)C1C(c2ccc(Cl)c(Cl)c2)CC2[C@@H](O)CC1N2C (stereo in doubt; 17a) [listing 1 of 2 here]
Second: COC(=O)[C@@H]1C(c2ccc(Cl)c(Cl)c2)C[C@H]2C[C@@H](O)C1N2C (some centres not stated)
The Ratio of the first is lower: 238 for the first, 1610 for the second.

Compared with `COC(=O)C1=C(c2ccc3ccccc3c2)CC2[C@@H](O)CC1N2C` (some centres not stated), `COC(=O)C1=C(c2ccc3ccccc3c2)CC2C[C@@H](O)C1N2C` (some centres not stated) is higher in Ratio: 1 for the first, 15 for the second.

First: COC(=O)C1C(c2ccc(F)cc2)CC2[C@@H](O)CC1N2C (stereo in doubt; 17c) [listing 1 of 2 here]
Second: COC(=O)C1C(c2ccc(F)cc2)CC2C[C@@H](O)C1N2C (stereo in doubt; 15c) [listing 1 of 2 here]
The Ratio of the first is lower: 8 for the first, over 80 for the second.

Compared with `COC(=O)C1=C(c2ccc3ccccc3c2)CC2CCC1N2C` (configuration not stated), `COC(=O)C1=C(c2ccc(Cl)c(Cl)c2)CC2CCC1N2C` (configuration not stated) is higher in Ratio: 37 for the first, 747 for the second.

`COC(=O)C1=C(c2ccc(F)cc2)CC2C[C@@H](O)C1N2C` (some centres not stated) and `COC(=O)C1=C(c2ccc(F)cc2)CC2[C@@H](O)CC1N2C` (some centres not stated) are the same in Ratio: 1 for the first, 1 for the second.

Going from `COC(=O)C1C(c2ccc(Cl)c(Cl)c2)CC2CCC1N2C` (stereo in doubt; 13a) to `COC(=O)C1C(c2ccc(Cl)c(Cl)c2)CC2[C@@H](O)CC1N2C` (stereo in doubt; 14a) [listing 1 of 2 here], the Ratio rises from 2 to 55.

First: COC(=O)C1=C(c2ccc(Cl)c(Cl)c2)CC2[C@@H](O)CC1N2C (some centres not stated)
Second: COC(=O)C1C(c2ccc3ccccc3c2)CC2CCC1N2C (stereo in doubt; 16b)
The Ratio of the first is higher: 60 for the first, 10 for the second.

Work on `COC(=O)C1C(c2ccc3ccccc3c2)CC2CCC1N2C` (stereo in doubt; 13b) yielded a Ratio of 5.

Biological target: T1, Sodium-dependent serotonin transporter
Test: Inhibition of [3H]citalopram binding to the serotonin transporter in rhesus (Macaca mulatta) or cynomolgus monkey (Macaca fascicularis) caudate-putamen.
Assay type: tissue-based, Cercopithecidae
Details: target entry is the homologue from another species
Procedure, shortened: as §1

`COC(=O)C1C(c2ccccc2)CC2C[C@@H](O)C1N2C` (stereo in doubt; 15d) [listing 2 of 2 here] and `COC(=O)C1C(c2ccccc2)CC2[C@@H](O)CC1N2C` (stereo in doubt; 34) cannot be ordered by IC50: over 10000 nM for the first, over 20000 nM for the second.

Compared with `COC(=O)C1C(c2ccc3ccccc3c2)CC2C[C@@H](O)C1N2C` (stereo in doubt; 15b) [listing 2 of 2 here], `COC(=O)C1C(c2ccc3ccccc3c2)CC2[C@@H](O)CC1N2C` (stereo in doubt; 14b) [listing 2 of 2 here] is 6.1-fold higher in IC50: 5.57 nM for the first, 34.2 nM for the second.

Compared with `COC(=O)[C@H]1[C@@H](c2ccc(F)cc2)C[C@H]2CC[C@H]1N2C` (stereo in doubt; 16c), `COC(=O)C1C(c2ccc(F)cc2)CC2[C@@H](O)CC1N2C` (stereo in doubt; 14c) [listing 2 of 2 here] is higher in IC50: 1130 nM for the first, over 20000 nM for the second.

`COC(=O)C1=C(c2ccccc2)CC2CCC1N2C` (configuration not stated) and `COC(=O)C1=C(c2ccccc2)CC2C[C@@H](O)C1N2C` (some centres not stated) cannot be ordered by IC50: 28600 nM for the first, over 10000 nM for the second.

First: COC(=O)C1C(c2ccc(Cl)c(Cl)c2)CC2C[C@@H](O)C1N2C (stereo in doubt; 15a) [listing 2 of 2 here]
Second: COC(=O)C1C(c2ccc(Cl)c(Cl)c2)C[C@H]2C[C@@H](O)C1N2C (some centres not stated)
The IC50 of the first is 1.8-fold higher: 27.7 nM for the first, 15 nM for the second. The second is the more potent here.

`COC(=O)C1C(c2ccccc2)CC2[C@@H](O)CC1N2C` (stereo in doubt; 17d) [listing 2 of 2 here] and `COC(=O)C1C(c2ccccc2)CC2C[C@@H](O)C1N2C` (stereo in doubt; 18d) [listing 2 of 2 here] cannot be ordered by IC50: over 10000 nM for the first, over 100000 nM for the second.

`COC(=O)C1=C(c2ccccc2)CC2[C@@H](O)CC1N2C` (some centres not stated) and `COC(=O)C1=C(c2ccc(F)cc2)CC2[C@@H](O)CC1N2C` (some centres not stated) cannot be ordered by IC50: over 100000 nM for the first, over 20000 nM for the second.

`COC(=O)C1C(c2ccc(Cl)c(Cl)c2)CC2C[C@@H](O)C1N2C` (stereo in doubt; 18a) [listing 2 of 2 here] and `COC(=O)C1C(c2ccc(Cl)c(Cl)c2)CC2C[C@H](O)C1N2C` (some centres not stated) are within 1.5-fold of each other in IC50: 1390 nM for the first, 991 nM for the second.

Compared with `COC(=O)C1=C(c2ccc(Cl)c(Cl)c2)CC2C[C@H](O)[C@H]1N2C`, `COC(=O)C1=C(c2ccc(Cl)c(Cl)c2)C[C@H]2C[C@@H](O)C1N2C` is 3.4-fold higher in IC50: 1590 nM for the first, 5370 nM for the second.

Going from `COC(=O)[C@H]1C2C(=O)CC(C[C@H]1c1ccc(Cl)c(Cl)c1)N2C` (some centres not stated) to `COC(=O)C1C(c2ccc(Cl)c(Cl)c2)CC2C[C@@H](O)C1N2C` (stereo in doubt; 33), the IC50 falls from 7040 nM to 533 nM (13-fold). The second is the more potent here.

Going from `COC(=O)C1C(c2ccc3ccccc3c2)CC2C[C@@H](O)C1N2C` (stereo in doubt; 18b) [listing 2 of 2 here] to `COC(=O)C1C(c2ccc3ccccc3c2)CC2[C@@H](O)CC1N2C` (stereo in doubt; 17b) [listing 2 of 2 here], the IC50 rises from 94 nM to 180 nM (1.9-fold).

Compared with `COC(=O)C1C(c2ccc(F)cc2)CC2C[C@@H](O)C1N2C` (stereo in doubt; 18c) [listing 2 of 2 here], `COC(=O)C1C(c2ccc(F)cc2)CC2[C@@H](O)CC1N2C` (stereo in doubt; 17c) [listing 2 of 2 here] is lower in IC50: over 20000 nM for the first, 5820 nM for the second. The second is the more potent here.

First: COC(=O)C1C(c2ccc(Cl)c(Cl)c2)CC2[C@H](O)CC1N2C (some centres not stated)
Second: COC(=O)C1C(c2ccc(Cl)c(Cl)c2)CC2[C@@H](O)CC1N2C (stereo in doubt; 17a) [listing 2 of 2 here]
The IC50 of the first is 7.4-fold higher: 10700 nM for the first, 1450 nM for the second.

First: COC(=O)C1=C(c2ccc3ccccc3c2)CC2[C@@H](O)CC1N2C (some centres not stated)
Second: COC(=O)C1=C(c2ccc3ccccc3c2)CC2C[C@@H](O)C1N2C (some centres not stated)
The IC50 of the first is 2.6-fold lower: 260 nM for the first, 677 nM for the second.

`COC(=O)C1C(c2ccc(Cl)c(Cl)c2)CC2[C@@H](O)CC1N2C` (stereo in doubt; 14a) [listing 2 of 2 here] and `COC(=O)[C@H]1C(c2ccc(Cl)c(Cl)c2)CC2C[C@@H](O)[C@H]1N2C` (stereo in doubt; (1R)-15a) [listing 2 of 2 here] are within 1.5-fold of each other in IC50: 166 nM for the first, 139 nM for the second.

`COC(=O)C1=C(c2ccc(F)cc2)CC2C[C@@H](O)C1N2C` (some centres not stated) and `COC(=O)C1=C(c2ccc(Cl)c(Cl)c2)CC2C[C@@H](O)C1N2C` (some centres not stated) cannot be ordered by IC50: over 10000 nM for the first, over 6000 nM for the second.

Going from `COC(=O)C1C(OC(c2ccc(F)cc2)c2ccc(F)cc2)CC2C[C@@H](O)C1N2C` (some centres not stated) to `COC(=O)C1C(OC(c2ccc(F)cc2)c2ccc(F)cc2)CC2[C@@H](O)CC1N2C` (some centres not stated), the IC50 falls from 9560 nM to 4850 nM (2-fold).

First: COC(=O)C1=C(c2ccc(Cl)c(Cl)c2)CC2[C@@H](O)CC1N2C (some centres not stated)
Second: COC(=O)[C@H]1C(c2ccc(Cl)c(Cl)c2)CC2C[C@@H](O)[C@H]1N2C (stereo in doubt; (1R)-18a) [listing 2 of 2 here]
The IC50 of the first is 1.6-fold lower: 3320 nM for the first, 5300 nM for the second. The first is the more potent here.

`COC(=O)C1C(c2ccccc2)CC2[C@@H](O)CC1N2C` (stereo in doubt; 14d) [listing 2 of 2 here] and `COC(=O)C1C(c2ccc(F)cc2)CC2C[C@@H](O)C1N2C` (stereo in doubt; 15c) [listing 2 of 2 here] cannot be ordered by IC50: 88000 nM for the first, over 10000 nM for the second.

With `COC(=O)[C@@H]1C(c2ccc(Cl)c(Cl)c2)C[C@H]2C[C@@H](O)C1N2C` (some centres not stated) the IC50 was 1220 nM.

From ChEMBL document CHEMBL1134553 (J Med Chem, 2001)
